The values below come from the M2OR odorant receptor database.

Holding throughout (conditions): stereoisomer not certain
In one experiment the test system is T1, A0A140T8K0.
T1 sequence (whole entry): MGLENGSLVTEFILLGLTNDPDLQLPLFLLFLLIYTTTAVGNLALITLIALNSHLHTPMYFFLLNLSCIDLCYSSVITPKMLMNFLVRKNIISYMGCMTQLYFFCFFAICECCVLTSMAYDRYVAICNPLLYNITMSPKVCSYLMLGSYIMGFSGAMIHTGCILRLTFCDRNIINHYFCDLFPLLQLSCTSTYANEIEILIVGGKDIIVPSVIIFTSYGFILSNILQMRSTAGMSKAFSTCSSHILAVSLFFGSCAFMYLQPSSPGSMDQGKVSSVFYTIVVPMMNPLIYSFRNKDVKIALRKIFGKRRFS
The method, boiled down:
(§1)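 Whether a receptor–molecule pair is responsive (active) rests on the original authors' judgment that its measured signal was statistically different from baseline. Pairs without that judgment are non-responsive (inactive). Sources used varied assay methods, commonly transient luciferase assays in mammalian cell lines.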

For a further experiment, the system named is T2, A0A140T8K4.
T2 sequence (whole entry): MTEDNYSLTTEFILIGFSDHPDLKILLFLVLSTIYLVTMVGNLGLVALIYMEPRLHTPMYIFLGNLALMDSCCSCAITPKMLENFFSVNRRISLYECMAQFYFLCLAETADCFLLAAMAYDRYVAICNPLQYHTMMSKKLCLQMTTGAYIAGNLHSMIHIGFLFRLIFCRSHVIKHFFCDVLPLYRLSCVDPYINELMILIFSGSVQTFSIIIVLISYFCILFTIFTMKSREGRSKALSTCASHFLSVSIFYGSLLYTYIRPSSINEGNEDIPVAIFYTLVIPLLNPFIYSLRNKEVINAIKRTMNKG
The method, boiled down:
as §1

The subject of the next experiment is T3, A0A1L1SVG7.
T3 sequence (whole entry): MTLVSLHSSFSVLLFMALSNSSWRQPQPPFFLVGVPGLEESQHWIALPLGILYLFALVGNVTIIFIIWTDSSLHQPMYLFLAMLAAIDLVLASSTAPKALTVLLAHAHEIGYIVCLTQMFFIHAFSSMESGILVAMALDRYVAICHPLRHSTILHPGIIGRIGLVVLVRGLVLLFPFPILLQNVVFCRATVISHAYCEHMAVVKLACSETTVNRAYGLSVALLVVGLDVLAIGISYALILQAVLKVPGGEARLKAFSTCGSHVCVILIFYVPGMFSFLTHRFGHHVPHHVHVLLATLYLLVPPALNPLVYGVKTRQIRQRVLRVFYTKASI
The method in brief:
as §1
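Note: active if original authors judged signal statistically different from baseline.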

Turning to `C=CC(=C)CCC=C(C)C`, in the experiment on A0A140T8K0, the “odorant receptor agonist call” value was “inactive”.
Turning to `CCN(CC)CC`, the “odorant receptor agonist call” value in the experiment with A0A140T8K0 was “inactive”.
Same read-out and setting: with `C=CC(C)=CCC=C(C)CCC=C(C)C` the entry was “inactive”; with `CC1CCC(C(C)C)C(=O)C1` (configuration not stated), “inactive”; with `CCCCCC(C)O` (configuration not stated), “inactive”.
`CCCCCOC(=O)CC`: in the experiment on A0A140T8K0, the “odorant receptor agonist call” value was “inactive”.
On to `CC(=O)OC1(C)CCC23CC1C(C)(C)C2CCC3C` (configuration not stated), for which the “odorant receptor agonist call” value in the experiment on A0A140T8K0 was “inactive”.
As to `CCCCCCC(=O)OCCCC`, in the experiment with A0A140T8K0, the “odorant receptor agonist call” value is “inactive”.
Take `CC(=O)C=CC1=C(C)CCCC1(C)C`: the “odorant receptor agonist call” value with A0A140T8K0 was “inactive”.
The same measure, in the same setting: with `CC1CC=CCCCCCCCCCC(=O)C1` (configuration not stated) the entry was “inactive”.
On the same count and under the same terms, with `CC(C)=C1CCC(C)CC1=O` (configuration not stated) the entry was “inactive”.
Consider `C1CCOCC1`, for which the “odorant receptor agonist call” value in the experiment on A0A140T8K0 was “inactive”.
Turning to `O=C(O)CCCCCBr`, the “odorant receptor agonist call” value in the experiment with A0A140T8K0 was “inactive”.
`CCCCC=O`: the “odorant receptor agonist call” value in the experiment on A0A140T8K0 is “inactive”.
In the case of `CCCCCCCCC=CC=O`, the “odorant receptor agonist call” value in the experiment on A0A140T8K0 is “inactive”.
Same read-out and setting: with `COC(OC)c1ccccc1` the entry was “inactive”; with `CC=CC(=O)C1=C(C)CCCC1(C)C`, “inactive”.
The same measure, in the same setting: with `CCOC(=O)C(C)CC` (configuration not stated) the entry was “inactive”; with `OCCc1ccccc1`, “inactive”; with `CCSCC`, “inactive”.
Same read-out and setting: with `C=C(C)C1CC=C(C)CC1` (configuration not stated) the entry was “inactive”; with `C=CC(=O)CCCCC`, “inactive”; with `Cc1ccc(OC(=O)C(C)C)cc1`, “inactive”.
Regarding `CCc1occc(=O)c1O`, the “odorant receptor agonist call” value in the experiment with A0A140T8K0 is “inactive”.
As to `CCCCCC=CCCC=O`, the “odorant receptor agonist call” value in the experiment on A0A140T8K0 was “inactive”.
As to `CCCCCC(C=O)=Cc1ccccc1`, the “odorant receptor agonist call” value in the experiment with A0A140T8K0 was “inactive”.
As to `CCC=CCCCCC=O`, the “odorant receptor agonist call” value in the experiment with A0A140T8K0 was “inactive”.
As to `CC=C(C)C=O`, the “odorant receptor agonist call” value with A0A140T8K0 is “inactive”.
With `O=C(O)CCCCCCCCC(=O)O`, the “odorant receptor agonist call” value in the experiment on A0A140T8K0 is “active”.
Same read-out and setting: with `c1ccc2ncccc2c1` the entry was “inactive”; with `CCCCCOC(=O)CCC`, “inactive”.
Same read-out and setting: with `CCCCCCCCCCOC(C)=O` the entry was “inactive”; with `CCCCCCC(C)O` (configuration not stated), “inactive”.
On the same count and under the same terms, with `Cc1c(C)c(C)c(C=O)c(C)c1C` the entry was “inactive”; with `O=C([O-])CCCCCCC(=O)[O-].[H+].[H+]`, “inactive”.
In the case of `CCCCCCC(C=O)=Cc1ccccc1`, the “odorant receptor agonist call” value with A0A140T8K0 was “inactive”.
For the compound `CCc1ccccc1O`, the “odorant receptor agonist call” value in the experiment with A0A140T8K0 was “inactive”.
Still for that read-out and setting: with `CCOC(=O)CC(C)C` the entry was “inactive”.
In the case of `CC(C)=CCCC(C)=CCOC(=O)C(C)C`, the “odorant receptor agonist call” value with A0A140T8K0 was “inactive”.
For the compound `C=C(C)C1CCC(C)C(=O)C1` (configuration not stated), the “odorant receptor agonist call” value in the experiment on A0A140T8K0 and in the experiment with A0A1L1SVG7 was “inactive” in each case. In addition, the “odorant receptor agonist call” value with A0A140T8K4 is “active”.
For the compound `CCCCC(=O)O`, the “odorant receptor agonist call” value with A0A140T8K0, in the experiment on A0A140T8K4 and in the experiment with A0A1L1SVG7 was “inactive” in each case.
As for `CC(=O)Oc1ccccc1`, the “odorant receptor agonist call” value with A0A140T8K0, in the experiment on A0A140T8K4 and with A0A1L1SVG7 was “inactive” each time.
`CCCCCC(=Cc1ccccc1)C(OC)OC`: the “odorant receptor agonist call” value in the experiment with A0A140T8K0 is “inactive”.
As to `CC(=O)OCC=C(C)C`, the “odorant receptor agonist call” value with A0A140T8K0, in the experiment with A0A140T8K4 and in the experiment on A0A1L1SVG7 was “inactive” each time.
Take `CCCCCC=O`: the “odorant receptor agonist call” value with A0A140T8K0, in the experiment with A0A140T8K4 and in the experiment on A0A1L1SVG7 was “inactive” each time.
For `c1ccccc1`, the “odorant receptor agonist call” value in the experiment with A0A140T8K0, in the experiment with A0A140T8K4 and with A0A1L1SVG7 was “inactive” in each case.
For `O=C1CCOc2ccccc21`, the “odorant receptor agonist call” value in the experiment with A0A140T8K0, in the experiment on A0A140T8K4 and with A0A1L1SVG7 was “inactive” each time.
Regarding `CCCCCCC=CC=O`, in the experiment with A0A140T8K0, the “odorant receptor agonist call” value was “inactive”.
On to `CCCCCC1=C(C)CCC1=O`, for which the “odorant receptor agonist call” value in the experiment with A0A140T8K0, in the experiment with A0A140T8K4 and in the experiment on A0A1L1SVG7 was “inactive” each time.
With `CC12CCC(CC1=O)C2(C)C` (configuration not stated), the “odorant receptor agonist call” value with A0A140T8K0, with A0A140T8K4 and in the experiment on A0A1L1SVG7 was “inactive” throughout.
`CCCCCCO`: the “odorant receptor agonist call” value in the experiment on A0A140T8K0, in the experiment with A0A140T8K4 and in the experiment on A0A1L1SVG7 was “inactive” each time.
For the compound `CC(C)=CCCC(C)CCO` (configuration not stated), the “odorant receptor agonist call” value in the experiment on A0A140T8K0, in the experiment with A0A140T8K4 and in the experiment on A0A1L1SVG7 was “inactive” throughout.
Consider `CCCCCOC(=O)CCCCC`, for which the “odorant receptor agonist call” value in the experiment on A0A140T8K0, with A0A140T8K4 and in the experiment with A0A1L1SVG7 was “inactive” each time.
In the case of `CCCCCCC(C)=O`, the “odorant receptor agonist call” value with A0A140T8K0, with A0A140T8K4 and in the experiment on A0A1L1SVG7 was “inactive” each time.
`CCCCCC(=O)CC`: the “odorant receptor agonist call” value in the experiment with A0A140T8K0, in the experiment with A0A140T8K4 and in the experiment on A0A1L1SVG7 was “inactive” throughout.
In the case of `CC(=O)OCc1ccccc1`, the “odorant receptor agonist call” value in the experiment on A0A140T8K0, in the experiment with A0A140T8K4 and in the experiment with A0A1L1SVG7 was “inactive” in each case.
For `COc1cc(C(=O)O)ccc1O`, the “odorant receptor agonist call” value in the experiment with A0A140T8K0, in the experiment with A0A140T8K4 and with A0A1L1SVG7 was “inactive” each time.
For the compound `CCCCCCCCCCO`, the “odorant receptor agonist call” value in the experiment with A0A140T8K0, in the experiment with A0A140T8K4 and with A0A1L1SVG7 was “inactive” in each case.
